Source: ChEMBL document CHEMBL1153857, “1,4-Diazepanes derived from (S)-serine--homopiperazines with improved sigma(1) (sigma) receptor affinity and selectivity” (Eur J Med Chem, 2009)

Experiments:
[1] = molecular target: Sigma non-opioid intracellular receptor 1 (Cavia porcellus, UniProt Q60492); assay: Displacement of [3H](+)-pentazocine from sigma 1 receptor in guinea pig brain membrane by liquid scintillation analyzer; format: cell membranes
In short: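 Guinea pig brain membranes (about […] protein) incubated with 3 nM [3H]-pentazocine and at least 6 test concentrations in 50 mM Tris-HCl pH 7.4, 120 min at 37 °C. Filtration through PEI-presoaked GF/B filters, four cold-buffer washes, scintillation counting. Non-specific binding with excess haloperidol. Triplicates; IC50 by non-linear regression, Ki reported.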

[2] = Displacement of [3H]ditolylguanidine from sigma 2 receptor in rat liver membrane by liquid scintillation analyzer; format: cell membranes
In short: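 Rat liver membranes (about […] protein) incubated with 3 nM [3H]-ditolylguanidine plus 100 nM (+)-pentazocine to mask sigma1 sites, with at least 6 test concentrations, in 50 mM Tris-HCl pH 8.0, 120 min at 25 °C. Stopped with ice-cold 10 mM Tris pH 8.0, filtered on PEI-soaked GF/B, washed three times, scintillation counted. […] Triplicates; Ki reported.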

[3] = Selectivity for sigma 1 receptor in guinea pig brain membrane over sigma 2 receptor in rat liver membrane; format: cell membranes
[4] = molecular target: Mu-type opioid receptor (Homo sapiens, UniProt P35372); assay: Displacement of radioligand from mu opioid receptor
In short: (§1)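 Competition binding, first screened at two test concentrations. Exact Ki determined only when binding inhibition at the higher concentration was considerable.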

[5] = molecular target: Kappa-type opioid receptor (Homo sapiens, UniProt P41145); assay: Displacement of [3H]U-69593 from kappa opioid receptor; in short: as §1
[6] = Displacement of radioligand from phencyclidine binding site of NMDA receptor; in short: as §1

Sigma non-opioid intracellular receptor 1, sequence (Q60492 whole entry): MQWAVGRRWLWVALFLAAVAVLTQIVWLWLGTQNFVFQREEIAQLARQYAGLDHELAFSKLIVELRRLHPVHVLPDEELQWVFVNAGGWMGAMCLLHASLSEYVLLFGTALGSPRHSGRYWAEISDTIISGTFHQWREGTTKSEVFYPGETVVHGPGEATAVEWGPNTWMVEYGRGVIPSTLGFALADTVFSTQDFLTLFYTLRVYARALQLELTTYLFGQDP
Mu-type opioid receptor, sequence (P35372 whole entry): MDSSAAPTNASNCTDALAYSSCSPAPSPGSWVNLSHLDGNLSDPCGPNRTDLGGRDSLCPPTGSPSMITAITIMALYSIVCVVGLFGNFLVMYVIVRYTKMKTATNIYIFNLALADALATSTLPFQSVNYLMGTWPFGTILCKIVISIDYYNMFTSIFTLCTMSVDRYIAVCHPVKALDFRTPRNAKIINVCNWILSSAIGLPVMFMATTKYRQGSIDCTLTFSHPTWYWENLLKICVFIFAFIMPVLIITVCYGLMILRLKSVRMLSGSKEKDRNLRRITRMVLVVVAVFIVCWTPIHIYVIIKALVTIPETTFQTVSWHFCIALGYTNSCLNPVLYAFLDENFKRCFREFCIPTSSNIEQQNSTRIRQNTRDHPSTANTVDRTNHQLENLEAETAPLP
Kappa-type opioid receptor, sequence (P41145 whole entry): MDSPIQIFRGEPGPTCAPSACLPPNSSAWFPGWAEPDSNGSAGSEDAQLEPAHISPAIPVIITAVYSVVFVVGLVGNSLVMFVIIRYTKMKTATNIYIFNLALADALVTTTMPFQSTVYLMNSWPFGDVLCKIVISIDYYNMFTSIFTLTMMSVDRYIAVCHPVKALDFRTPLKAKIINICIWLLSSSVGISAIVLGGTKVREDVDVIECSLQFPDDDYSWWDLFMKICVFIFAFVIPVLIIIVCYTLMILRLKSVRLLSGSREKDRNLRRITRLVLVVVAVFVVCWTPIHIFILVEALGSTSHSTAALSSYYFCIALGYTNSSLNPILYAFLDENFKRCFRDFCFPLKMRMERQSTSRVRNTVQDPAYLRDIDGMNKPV

Row | Ki [1] [µM] | Ki [2] [µM] | Ratio Ki [3] | IC50 [4] [µM] | IC50 [5] [µM] | IC50 [6] [µM] | SMILES
1 | 0.32 | 9.01 | 28 | > 10 | > 10 | > 10 | COC(CN1CCCN(Cc2ccccc2)[C@@H](CO)C1)OC
2 | 0.0074 | 0.374 | 53 | > 10 | > 10 | > 10 | OC[C@H]1CN(Cc2ccccc2)CCCN1Cc1ccccc1
3 | > 10 | > 10 |  |  |  |  | COC(CN1CCN(Cc2ccccc2)[C@@H](CO)C1)OC

Row | SMILES | Ki [1] [µM] | Ki [2] [µM] | Ratio Ki [3] | IC50 [4] [µM] | IC50 [5] [µM] | IC50 [6] [µM]
4 | OC[C@H]1CN(Cc2ccccc2)CCN1Cc1ccccc1 | 0.038 | 0.177 | 5 |  |  | 
